ADAM17 inh – ADAM17 inhibition, QFRET primary screen | P78536 | recombinant ADAM17, EDANS/DABCYL FRET peptide cleavage | inhibition, % at 6.95 µM | hit rate 0.83% among 370,000;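 active means inhibition above the mean of compounds lying between control limits plus 3 SD, set per campaign, cut at about 8.5% in these data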;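 further: 0% = DMSO-only wells as the low control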
Target sequence (P78536 215-824 limits assumed): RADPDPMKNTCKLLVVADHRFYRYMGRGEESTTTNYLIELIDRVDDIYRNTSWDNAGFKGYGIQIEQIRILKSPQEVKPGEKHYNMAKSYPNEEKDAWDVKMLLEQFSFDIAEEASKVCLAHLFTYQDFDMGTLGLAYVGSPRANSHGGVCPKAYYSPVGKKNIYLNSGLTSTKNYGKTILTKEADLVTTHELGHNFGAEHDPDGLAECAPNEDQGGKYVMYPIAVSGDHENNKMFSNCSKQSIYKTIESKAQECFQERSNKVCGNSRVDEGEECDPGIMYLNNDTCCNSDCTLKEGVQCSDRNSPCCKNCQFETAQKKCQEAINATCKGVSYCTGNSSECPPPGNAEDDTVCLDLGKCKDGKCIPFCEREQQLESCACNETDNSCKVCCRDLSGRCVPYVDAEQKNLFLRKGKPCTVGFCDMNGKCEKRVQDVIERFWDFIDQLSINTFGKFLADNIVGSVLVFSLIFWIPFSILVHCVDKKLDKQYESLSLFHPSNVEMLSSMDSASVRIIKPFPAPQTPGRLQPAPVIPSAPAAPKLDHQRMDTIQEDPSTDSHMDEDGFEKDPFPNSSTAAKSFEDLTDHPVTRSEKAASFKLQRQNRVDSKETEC
Tb MetRS inh – blocks T. brucei methionyl-tRNA synthetase activity | purified T. brucei MetRS, ATP depletion, Kinase-Glo luminescence | inhibition, % at 11.9 µM | hit rate 0.4% among 360,000 | AID 624268;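 active means inhibition above a per-plate cutoff of the control wells' mean inhibition plus 3 SD, cut at about 5.5% in these data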;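 further: 0% = DMSO wells median and 100% = median of wells with control inhibitor compound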
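Measured by: Kinase-Glo luciferase luminescence reporting remaining unconsumed ATP. Material: purified T. brucei MetRS enzyme. Doses: 11.9 µM compound single dose, 0.9% DMSO. Medium: HEPES buffer containing pyrophosphatase, BSA, spermine, DTT. Times: 15 min preincubation, 2 h reaction, all 25 °C. Reagent: methionine, ATP and bulk E. coli tRNA.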
ADAM10 inh – inhibitors of human ADAM10. recombinant ADAM10, EDANS/DABCYL FRET peptide cleavage, 3 h. inhibition, % at 7 µM. hit rate 0.62% among 370,000. AID 720582;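 active means inhibition above a per-campaign cutoff equal to the mean of compounds falling between control-based bounds plus 3 SD, cut at about 20% in these data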;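 further: 0% = DMSO wells while the 100% control is not disclosed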
PLC-beta3 inh – inhibitors of human phospholipase C beta3 | Q01970 | Purified PLC-beta3, fluorogenic substrate, fluorescence | inhibition, % at 12.2 µM | hit rate 0.18% among 370,000 | AID 720704;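 further: 0% = median of compound wells on plate and 100% = full blocker control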
PLC-gamma1 inh – PLC-gamma1 (human) inhibition, primary screen; hit rate 0.84% among 370,000; P19174; inhibition, % at 12.2 µM; purified PLC-gamma1, fluorogenic substrate, fluorescence; AID 720700; in the data active means inhibition above about 9.5%
PLCg1 ctr – counter-screen for PLC-beta3 inhibitors: inhibitors of human PLC-gamma1; shares compounds with PLC-gamma1 inh; purified PLC-gamma1, fluorogenic substrate, fluorescence; inhibition, % at 12.3 µM; hit rate 3.1% among 3,300; AID 743258; in the data active means inhibition above about 9.5%
PLCb3 confirm – human PLC-beta3 inhibition, confirmation | purified PLC-beta3, fluorogenic substrate fluorescence | inhibition, % at 12.3 µM | AID 743261 | shares compounds with PLC-gamma1 inh | hit rate 1% among 3,300
The depositor's hits bear a star. Only some compounds are listed: those with a hit (about 2.3% of all), similar ones and a draw of the others. Unless noted, no stated cut-off is given here; in the data, active means inhibition above about 11%; inactive means the rest.

For Cc1cc(C)c(C#N)c(OCC2CCCO2)n1 (stereo unspecified) the results were ADAM17 inh 7, Tb MetRS inh 0, ADAM10 inh 3, PLC-beta3 inh 11*, PLC-gamma1 inh 5, PLCg1 ctr -7 and PLCb3 confirm -1.
For O=C(Nc1ccccc1)C(=O)Nc1ccc2c(c1)N(C(=O)C1CC1)CCC2 the results were ADAM17 inh 1, Tb MetRS inh -1, ADAM10 inh 6, PLC-beta3 inh -3 and PLC-gamma1 inh 2.
Cc1ccc(-n2nnnc2-c2cnc(-c3cccnc3)nc2C(F)(F)F)cc1 was read as ADAM17 inh -1, Tb MetRS inh 0, ADAM10 inh 5, PLC-beta3 inh 10, PLC-gamma1 inh 10*, PLCg1 ctr -3 and PLCb3 confirm -6.
For S=C1Nc2ccccc2CS1 the results were ADAM17 inh -5, Tb MetRS inh -1, ADAM10 inh -5, PLC-beta3 inh 2 and PLC-gamma1 inh 1.
Screening NS(=O)(=O)c1cccc(NC(=O)c2cc3ccccc3o2)c1 returned ADAM17 inh -2, Tb MetRS inh 0, ADAM10 inh 3, PLC-beta3 inh -4, PLC-gamma1 inh 11*, PLCg1 ctr -4 and PLCb3 confirm -2.
For COCCNC(=O)c1onc(CSc2cccc(OC)c2)c1C(=O)O the results were ADAM17 inh 0, Tb MetRS inh 0, ADAM10 inh -2, PLC-beta3 inh 0 and PLC-gamma1 inh -1.
`CCc1cccc(NC(=O)c2ccc(Cn3nc(C)cc3C)o2)c1` gave ADAM17 inh 1, Tb MetRS inh -1, ADAM10 inh 7, PLC-beta3 inh 4, PLC-gamma1 inh 9.8*, PLCg1 ctr -6 and PLCb3 confirm -1.
`Cc1ccc(Cn2cc(CN3[C@H](C)COc4cc(Br)ccc4S3(=O)=O)nn2)cc1` gave ADAM17 inh -2, ADAM10 inh 5, PLC-beta3 inh 2 and PLC-gamma1 inh 2.
For O=C(Nc1cccc(S(=O)(=O)c2cccc(NC(=O)c3ccco3)c2)c1)c1ccco1 the results were ADAM17 inh 0, Tb MetRS inh 0, ADAM10 inh 1, PLC-beta3 inh 10, PLC-gamma1 inh 15*, PLCg1 ctr -12 and PLCb3 confirm -8.
For COc1ccccc1CNC(=O)C1CCC(=O)N(CCCN2CCCC2=O)C1 (stereo unspecified) the results were ADAM17 inh 0, Tb MetRS inh 0, ADAM10 inh 9, PLC-beta3 inh 2, PLC-gamma1 inh 9.9*, PLCg1 ctr -4 and PLCb3 confirm -2.
`CC(=O)c1cccc(NC(=O)c2ccc(N(Cc3ccccc3C)S(C)(=O)=O)cc2)c1` gave ADAM17 inh 3, Tb MetRS inh 0, ADAM10 inh 11, PLC-beta3 inh 0 and PLC-gamma1 inh 6.
For O=C1NC[C@H](CCCCN2C[C@H](Cc3ccccc3)N(CCc3ccc(O)cc3)C(=O)C2=O)N(CC2CCCCC2)C1=O the results were ADAM17 inh -2, Tb MetRS inh 0, ADAM10 inh -5, PLC-beta3 inh 3 and PLC-gamma1 inh -2.
Screening N#Cc1ccc(C23CC4(C2)[C@H](CN(Cc2ccc(-c5ccccc5)cc2)[C@@H]4c2ccccc2)C3c2ccc(C(F)(F)F)cc2)cc1 (stereo partly specified) returned ADAM17 inh 4, ADAM10 inh 6, PLC-beta3 inh 11*, PLC-gamma1 inh 5, PLCg1 ctr -10 and PLCb3 confirm -9.
`COc1ccc2sc(N(CCCN(C)C)C(=O)c3ccc(S(=O)(=O)N4CCCC4)cc3)nc2c1` gave ADAM17 inh 5, Tb MetRS inh -1, ADAM10 inh 2, PLC-beta3 inh 7, PLC-gamma1 inh 12*, PLCg1 ctr -4 and PLCb3 confirm -2.
Screening CCCc1nc2ccccc2c(C(=O)OCC(=O)NCc2ccc3c(c2)OCO3)c1CC returned ADAM17 inh 6, Tb MetRS inh -1, ADAM10 inh 8, PLC-beta3 inh 0 and PLC-gamma1 inh 0.
For CC1(C(=O)NC2CCCCCCC2)CCC(=O)N1Cc1ccco1 (stereo unspecified) the results were ADAM17 inh 4, Tb MetRS inh -1, ADAM10 inh -7, PLC-beta3 inh 0, PLC-gamma1 inh 9.8*, PLCg1 ctr -9 and PLCb3 confirm -3.
Screening Cc1ccc(Nc2n[nH]c(C)c2[N+](=O)[O-])c(C)c1 returned ADAM17 inh 4, Tb MetRS inh 0, ADAM10 inh 8, PLC-beta3 inh 2, PLC-gamma1 inh 9.6*, PLCg1 ctr -3 and PLCb3 confirm -1.
Screening NC(CSCc1ccccc1Cl)C(=O)O (stereo unspecified) returned ADAM17 inh -4, Tb MetRS inh 0, ADAM10 inh -15, PLC-beta3 inh -7 and PLC-gamma1 inh -2.
Cc1ccc(C(C)C)cc1NC(=O)Nc1ccc([N+](=O)[O-])cc1 was read as ADAM17 inh 0, Tb MetRS inh 1, ADAM10 inh 9, PLC-beta3 inh 12*, PLC-gamma1 inh 5, PLCg1 ctr 5 and PLCb3 confirm 10.
`COc1ccc(/C=N/Nc2nnc(C)n2N)cc1OC(C)=O` gave ADAM17 inh -1, Tb MetRS inh 0, ADAM10 inh 9, PLC-beta3 inh 0, PLC-gamma1 inh 11*, PLCg1 ctr -8 and PLCb3 confirm -2.
Screening Cn1c(CSc2nc3ccccc3s2)n[nH]c1=S returned ADAM17 inh -4, Tb MetRS inh 0, ADAM10 inh 0, PLC-beta3 inh 1 and PLC-gamma1 inh -4.
COc1ccc(C(=O)NC(C)CCc2ccccc2)cc1[N+](=O)[O-] (stereo unspecified) was read as ADAM17 inh 0, Tb MetRS inh 0, ADAM10 inh -3, PLC-beta3 inh -4 and PLC-gamma1 inh 4.
`COc1ccc(NC(=O)CSc2nc(N)cc(=O)[nH]2)cc1S(=O)(=O)N1CCCCC1` gave ADAM17 inh 0, Tb MetRS inh -1, ADAM10 inh -1, PLC-beta3 inh 0 and PLC-gamma1 inh 0.
Cc1cc(NS(=O)(=O)c2ccc(Nc3nc(-c4ccc(C)c(C)c4)cs3)cc2)no1 was read as ADAM17 inh -4, Tb MetRS inh 2, ADAM10 inh -2, PLC-beta3 inh -8 and PLC-gamma1 inh -6.
`Cc1csc(SCC(=O)Nc2cccc(S(=O)(=O)N3CCOCC3)c2)n1` gave ADAM17 inh -2, Tb MetRS inh 0, ADAM10 inh 3, PLC-beta3 inh -3 and PLC-gamma1 inh -1.
Cn1cc(S(=O)(=O)CC(=O)N2CCc3ccccc32)c2ccccc21 was read as ADAM17 inh 2, Tb MetRS inh -1, ADAM10 inh -2, PLC-beta3 inh 16*, PLC-gamma1 inh 18*, PLCg1 ctr 13* and PLCb3 confirm 15*.
Screening Nc1ccc(S(=O)(=O)NN=CC=Cc2ccccc2[N+](=O)[O-])cc1 returned ADAM17 inh 2, Tb MetRS inh 0, ADAM10 inh -55, PLC-beta3 inh -1 and PLC-gamma1 inh -1.

Assay outcomes: PubChem, The Scripps Research Institute Molecular Screening Center
